PKA-R1A activ – activators of PKA-R1A complex; PKA-R1A dissociation, Cy5-IP20 fluorescence polarization; scaled: DMSO 0%, 113 µM cGMP 100%; activation, % at 11.4 µM; actives 0.083% (n = 340,000); AID 504707;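 active = percent activation above the mean of all tested compounds plus 3 SD, cut at about 19% in these data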;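 also: higher means more PKAc released from R1A so a rise in polarization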
PKA-R2B act – activates the human PKA-R2B holoenzyme complex; P22694+P31323; PKA-R2B holoenzyme dissociation, Cy5-IP20 fluorescence polarization; R2B truncated from residue 108, S112A mutant; 0% DMSO only, 100% 113 µM cGMP; activation, % at 11.4 µM; actives 0.079% (n = 340,000);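 active = activation above a cutoff set at the mean over all compounds plus 3 SD, cut at about 18% in these data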;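 also: higher means more holoenzyme dissociation and a rise in polarization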
Target sequence (P31323 whole entry, looked up, other chains not shown, the tested form may be a part): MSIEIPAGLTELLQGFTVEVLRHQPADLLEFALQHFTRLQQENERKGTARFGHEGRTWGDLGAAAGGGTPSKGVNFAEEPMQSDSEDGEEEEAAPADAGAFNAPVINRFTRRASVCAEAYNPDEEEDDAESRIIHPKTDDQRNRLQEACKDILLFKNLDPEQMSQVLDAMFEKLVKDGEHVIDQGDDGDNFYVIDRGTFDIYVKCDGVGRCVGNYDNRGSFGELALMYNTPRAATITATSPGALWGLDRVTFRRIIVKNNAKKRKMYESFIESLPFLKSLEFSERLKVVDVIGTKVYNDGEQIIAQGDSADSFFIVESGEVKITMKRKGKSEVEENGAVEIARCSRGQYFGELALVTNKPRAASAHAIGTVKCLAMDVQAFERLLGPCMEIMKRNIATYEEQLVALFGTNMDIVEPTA
DDE Tn6 FP inh – inhibitors of Tn6 peptide binding to human fibrin DD(E); P02675; AID 720509; Fibrin DD(E) TRITC-Tn6 fluorescence polarization displacement; actives 0.21% (n = 370,000); inhibition, % at 8.3 µM;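 active = inhibition above a per-campaign cutoff: mean of compounds within control limits plus 3 SD, cut at about 15% in these data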;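 also: 0% = median of all compound wells on the plate and 100% = blocking peptide control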
Neddyl block – blocks human cullin neddylation; P61081+Q13564; TR-FRET cullin neddylation, biochemical; inhibition, % at 25 µM; actives 0.58% (n = 360,000); AID 651699; in the data active = inhibition above about 36%
DDE Tn7 FP inh – DD(E)-Tn7 binding inhibition, primary FP screen; inhibition, % at 8.3 µM; FP displacement of FITC-Tn7 peptide from fibrin DD(E); 0% = median of compound wells per plate; AID 720508; actives 0.13% (n = 370,000);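 active = inhibition above the mean of compounds falling within the control limits plus 3 SD of them, cut at about 14% in these data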;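 also: 0% = plate median of compound wells and 100% = 10 µM Aha-Tn7 peptide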
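Test system: human clot-derived fibrin DD(E) complex / Quantity: 2 µM final DD(E) protein / Incubation: 10 min plus 3 h, room temperature / Measured by: fluorescence polarization / Benchmarks: high control of 10 µM Aha-Tn7 peptide / Replicates: singlicate testing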
Neddyl inh conf – confirmation of human cullin neddylation inhibitors; shares compounds with Neddyl block; TR-FRET cullin neddylation biochemical assay; calls only at 25 µM; actives 13% (n = 1,800); AID 652217; in the data active = inhibition above about 40%;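 also: neddylation substrate is the cullin 1 ring ligase complex with SKP2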
* marks the source's active call; other numbers are inactive results; i = inactive; . = not tested or not shown; + = active, no number; ! = not active in a repeat. Sampled rows, rich in hits. Any-hit rate of the full collection: about 1%.

SMILES | PKA-R1A activ | PKA-R2B act | DDE Tn6 FP inh | Neddyl block | DDE Tn7 FP inh | Neddyl inh conf
COc1ccc(Cn2nnnc2CN(CCCN2CCOCC2)Cc2cc3cc(OC)ccc3[nH]c2=O)cc1 | 1 | 6 | 0 | 35 | 8 | .
O=C1NC(=O)c2cc3ccccc3cc21 | -4 | -9 | -3 | 48* | -4 | +
COc1ccc(-c2nc3ccc(C(=O)NCCCN4CCOCC4)cc3nc2-c2ccc(OC)cc2)cc1 | -3 | -2 | -4 | 46* | 10 | i
O=C(NN=Cc1ccc(O)cc1)c1cc(-c2ccc(Cl)cc2)n[nH]1 | . | . | -6 | . | 1 | .
COc1ccc(N2C[C@@]3(O)CC[C@@H](O)[C@@H](OC)[C@@H]3[C@@]2(C)[C@H](O)CC=C(C)C)cc1 | . | . | 9 | . | -3 | .
Cc1ccc(N(C(=O)c2snc(C(N)=O)c2N)C(C(=O)NCC2CCCO2)c2ccc3ncccc3c2)cc1 (stereo unspecified) | -2 | -6 | -3 | 43* | -5 | i
Cc1cccn2c(=O)c3cc(C(=O)N4CCN(Cc5ccccc5)CC4)sc3nc12 | -13 | 2 | -1 | 65* | -4 | +
CCOC(=O)[C@]12CCCC=C1N(Cc1ccc(OC)cc1)C(=O)[C@@H]2CC(=O)NCCCN1CCCC1=O | . | . | 0 | . | -4 | .
CC1(C)CC(=O)c2cc(OCC(=O)N3CCN(c4ccccc4F)CC3)ccc2O1 | 3 | 2 | 0 | 52* | 3 | .
CC(=O)Nc1c2c3c(cccc3n(C)c1=O)C(=O)c1ccccc1-2 | 3 | 14 | 3 | -11 | 0 | .
Cc1ccc(C(=O)c2oc3ccccc3c2NC(=O)c2cc(-c3cc(C)ccc3O)n[nH]2)cc1 | -11 | -12 | -11 | 40* | -5 | i
CC(C)N1CCc2c(sc(NC(=O)c3ccc4ccccc4c3)c2C(N)=O)C1 | -1 | -1 | -2 | 54* | -13 | .
O=c1c(-c2ccccc2)nc2ccccc2n1C(c1ccccn1)c1nc2ccccc2[nH]1 (stereo unspecified) | . | . | -2 | 41* | -4 | i
CCCCNC(=O)NS(=O)(=O)c1ccc(NC(=O)CSc2nnc(-c3ccc(Cl)cc3)n2N)cc1 | . | . | 3 | . | 7 | .
C(=C\c1nnc(-c2cccs2)o1)/c1ccccc1 | -6 | -7 | 1 | 48* | 1 | i
CCN1CCN(Cc2ccc(NC(=O)c3ccc(C)c(NC(=O)C(=O)c4c[nH]c5ccccc45)c3)cc2C(F)(F)F)CC1 | 1 | -8 | -6 | 15 | 0 | .
Cc1c(C(=O)NCC2CCCO2)oc2ccc3c(c12)C(=O)CC(C)(C)O3 (stereo unspecified) | -4 | -7 | 4 | 37* | -13 | .
Clc1ccc2nc3c4ccccc4cnn3c2c1 | 1 | 6 | 5 | 36 | 2 | .
COC(=O)Cn1c(CCC(=O)O)ccc1-c1ccccc1 | 10 | 3 | -3 | 43* | 2 | i
CCc1ccc(C(O)c2ncc(-c3cccc4ccccc34)[nH]2)cc1 (stereo unspecified) | . | . | 9 | 35 | -1 | .
CC(C)(C)OC(=O)NCc1cc(F)ccc1/C=C/S(=O)(=O)NCc1ccc(F)cc1 | . | . | 6 | . | -1 | .
O=C(CN1CCN(Cc2ccccc2Cl)CC1)N/N=C\c1ccccc1F | . | . | 2 | . | -1 | .
COC(=O)c1ccccc1NC(=S)NC(=O)COc1ccccc1Cl | 5 | -5 | 9 | 9 | 1 | .
CCc1cc2c(=O)[nH]c(-c3ccncc3)nc2s1 | 0 | -5 | 5 | 40* | -4 | .
COc1ccc2cc(CN(Cc3cccs3)Cc3nnnn3Cc3ccccc3)c(=O)[nH]c2c1 | -14 | -14 | -8 | -33 | -7 | .
SMILES | PKA-R1A activ | PKA-R2B act | DDE Tn6 FP inh | Neddyl block | DDE Tn7 FP inh | Neddyl inh conf
Cc1ccc2cc3cc(C(=O)NCCN4CCOCC4)oc3nc2c1 | 8 | 11 | 9 | 65* | -7 | +
C[C@@H]1[C@@H](c2ccccc2)OC(O)([C@H](Cc2ccccc2)NC(=O)OC(C)(C)C)CN1C (stereo partly specified) | . | . | 7 | . | 3 | .
O=C(N/N=C\c1cn(-c2ccccc2)nc1-c1ccccc1)c1ccc(Br)o1 | -10 | -3 | -7 | 17 | 0 | .
COc1ccc(-c2nn(-c3ccccc3)cc2/C=N/Nc2ccc(Cl)c(C(=O)O)c2)cc1OC | 0 | -3 | -5 | 44* | 0 | i
Cc1ccc2nc(-c3ccc(NC(=O)COCC(=O)O)cc3)sc2c1 | -4 | 4 | 6 | 45* | 2 | +
C[C@@H](NC(=O)c1ccc(C#Cc2cccc(F)c2)cn1)C(C)(C)O | . | . | 1 | . | 1 | .
Cc1ccc(-n2nc3c(N4CCC(C(=O)NCc5cccc(F)c5)CC4)nnc(C)c3c2C)cc1 | -3 | 0 | . | 42* | . | .
Cc1ccccc1NC(=O)O[C@H]1CC[C@@]23CCCN2C(=O)CCC[C@H]3[C@H]1C | . | . | 3 | . | -1 | .
O=C(CCS(=O)(=O)c1ccccc1)Nc1ccc(F)cc1Cl | . | . | 4 | . | -3 | .
COc1ccc(C2=Cc3ccccc3C(CC(=O)C3CC3)N2c2ccc(-c3cc(OC)c(OC)c(OC)c3)cc2)cc1 (stereo unspecified) | . | . | 9 | 42* | 10 | i
Cc1nn(C)cc1NC(=O)c1cc2nc(-c3ccco3)cc(C(F)(F)F)n2n1 | -2 | -3 | -9 | 13 | -2 | .
COc1ccc(OC)c(/C=C/C(=O)OCC(=O)NCc2cccs2)c1 | 7 | -4 | -4 | 52* | -3 | .
O=C(COC(=O)c1ccc(Cl)c([N+](=O)[O-])c1)Nc1ccccc1OC(F)F | -10 | -6 | -6 | -16 | 0 | .
C=CCNC(=O)C(C#N)c1nc2ccccc2nc1N1CCN(Cc2ccccc2)CC1 (stereo unspecified) | -15 | -18 | . | 42* | . | i
Cc1c(C)c2ccc(OC(C)C(=O)N3C[C@H]4C[C@@H](C3)c3cccc(=O)n3C4)c(C)c2oc1=O (stereo partly specified) | -4 | 6 | 0 | 44* | 3 | i
CCOC(=O)NN=C1c2ccccc2-c2ccccc21 | 5 | 0 | 0 | -7 | 1 | .
NC(N)=NC(=O)c1nc(Cl)c(N)nc1N | -2 | -9 | 2 | 40*! | 1 | i
Cc1cc(=O)oc2cc(NC(=O)C(C)N3C(=O)C4CCCCC4C3=O)ccc12 (stereo unspecified) | 7 | 5 | -9 | 73* | -1 | .
CCC(=O)Nc1cccc(-c2cn3ccccc3n2)c1 | 4 | 0 | -1 | 41* | -4 | i
Cc1c(C)n(Cc2ccc(-c3ccccc3C(=O)O)cc2)c2ccc(C(=O)N[C@@H](C)c3ccc(Br)cc3)cc12 | . | . | -4 | . | -5 | .
COc1cc(N)c2ncccc2c1SC | -5 | -6 | 6 | -6 | 2 | .
O=C(NC(CO)(CO)CO)c1coc(=O)c(Br)c1 | -6 | -11 | -10 | -11 | -4 | .
COc1cc2oc(=O)cc(CN3CCCCC3)c2cc1Cl | . | . | 2 | 41* | -7 | i

Screening data from PubChem.
